Experimental data gathered from unrelated publications.
Lines come from different studies, so protocols differ. pIC50: −log10 of the molar value.
Cell line: HepG2
Observed: cell growth or viability

Structure (SMILES) | assay | conditions | endpoint | value
CC(=O)Nc1cccc(-n2c(=O)n(C3CC3)c(=O)c3c(Nc4ccc(I)cc4F)n(C)c(=O)c(C)c32)c1 | resazurin | 25 nM, 72 h | viability | 42.6%
COc1ccc(NC(=O)c2c(Nc3ccccc3)sc(C(=O)NN=Cc3ccc(OC)c(O)c3)c2NC(C)=O)cc1 | SRB | 1 nM, 48 h | viability | 100%
COc1ccc(-c2nc3ccccc3[nH]2)cc1OC | MTT | 48 h | pIC50 | 4.36
CCOC(=O)c1ccc(-n2c(N)c(C#N)c(CC#N)c(C#N)c2=O)cc1 | MTT | 50 µM, 24 h | viability | 35.1%
Clc1ccc(-c2nc3ccccc3[nH]2)cc1 | MTT | 48 h | pIC50 | 4.29
COc1ccc(NC(=O)c2c(Nc3ccccc3)sc(C#N)c2NC(=O)CNc2ccc(Br)cc2)cc1 | SRB | 100 µM, 48 h | viability | 39.7%
c1ccc2c(-c3nc4ccccc4[nH]3)c3ccccc3cc2c1 | MTT | 48 h | pIC50 | 5.01
CCOC(=O)c1ccc(-n2c(-c3ccc(C)cc3)cc(-c3ccc(O)cc3)c(C#N)c2=O)cc1 | MTT | 12.5 µM, 24 h | viability | 50.4%
COc1ccc(NC(=O)c2c(Nc3ccccc3)sc(C(=O)NN=Cc3ccccc3)c2NC(C)=O)cc1 | SRB | 1 nM, 48 h | viability | 99.3%
